Calls of active or inactive are those of the source. The rule behind the calls is not given here.
Key:
[1] = molecular target: Mast/stem cell growth factor receptor Kit (Homo sapiens) (UniProt P10721); assay: Inhibition of cKIT using ATP as substrate
[2] = molecular target: Receptor-type tyrosine-protein kinase FLT3 (Homo sapiens) (UniProt P36888); assay: Inhibition of FLT3 using ATP as substrate
[3] = molecular target: Protein kinase C alpha type (Homo sapiens, UniProt P17252); assay: Inhibition of PKCalpha using ATP as substrate
[4] = molecular target: Protein kinase C theta type (Homo sapiens, UniProt Q04759); assay: Inhibition of PKCtheta using ATP as substrate
[5] = molecular target: Rho-associated protein kinase 2 (Homo sapiens, UniProt O75116); assay: Inhibition of ROCK2 using ATP as substrate
[6] = Inhibition of S6K using ATP as substrate
[7] = Inhibition of PKA using ATP as substrate
[8] = molecular target: Serine/threonine-protein kinase pim-2 (Homo sapiens, UniProt Q9P1W9); assay: Inhibition of PIM2 using ATP as substrate
Serine/threonine-protein kinase pim-2, sequence (Q9P1W9 whole entry, canonical isoform): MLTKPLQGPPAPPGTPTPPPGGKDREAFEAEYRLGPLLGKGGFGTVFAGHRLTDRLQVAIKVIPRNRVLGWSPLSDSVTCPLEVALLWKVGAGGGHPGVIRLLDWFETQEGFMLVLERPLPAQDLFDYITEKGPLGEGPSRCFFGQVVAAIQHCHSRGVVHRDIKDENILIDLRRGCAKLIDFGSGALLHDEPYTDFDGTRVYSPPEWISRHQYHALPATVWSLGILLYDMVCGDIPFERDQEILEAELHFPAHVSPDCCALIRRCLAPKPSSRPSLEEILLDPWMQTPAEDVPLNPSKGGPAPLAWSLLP

[9] = molecular target: Phosphatidylinositol 4,5-bisphosphate 3-kinase catalytic subunit gamma isoform (Homo sapiens, UniProt P48736); assay: Inhibition of PI3Kgamma using ATP as substrate
[10] = Growth inhibition of human RS4:11 cells after 48 hrs by WST-1 assay; format: functional, cell-based; settings: RS4-11, 48 h
Procedure, shortened: (§1)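 Compound (0–10 μM) added to the culture medium and incubated 48 h. Proliferation and viability read by WST-1 reagent. Survival expressed as percentage of control cultures and IC50 derived by curve fitting.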

[11] = tested on: K562; assay: Growth inhibition of human K562 cells after 48 hrs by WST-1 assay; format: functional, cell-based; settings: K562, 48 h; procedure, shortened: as §1
[12] = tested on: MV4-11; assay: Inhibition of PIM-mediated 4E-BP1 phosphorylation in human MV4-11 cells after 180 mins by Western blot analysis; format: cell-based
Procedure, shortened: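 MV4;11 cells at 5 × 10^5/mL in RPMI 1640 with 10% FCS, 37 °C, 5% CO2, treated at 0–10 μM for varied times. Lysed on ice in Triton X-100 buffer with NaF, Na3VO4 and protease inhibitors. 50 μg protein run on 15% SDS–PAGE and blotted for phospho-4E-BP1 with HRP chemiluminescence. Reprobed for total 4E-BP1 and β-actin as loading controls.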

[13] = molecular target: Vascular endothelial growth factor receptor 2 (Homo sapiens, UniProt P35968); assay: Inhibition of KDR using ATP as substrate
[14] = molecular target: MAP kinase-activated protein kinase 5 (Homo sapiens, UniProt Q8IW41); assay: Inhibition of MK5 using ATP as substrate
[15] = molecular target: Serine/threonine-protein kinase mTOR (Homo sapiens, UniProt P42345); assay: Inhibition of mTOR using ATP as substrate
[16] = molecular target: Phosphatidylinositol 4,5-bisphosphate 3-kinase catalytic subunit alpha isoform (Homo sapiens, UniProt P42336); assay: Inhibition of PI3Kalpha using ATP as substrate
Phosphatidylinositol 4,5-bisphosphate 3-kinase catalytic subunit alpha isoform, sequence (P42336 whole entry, canonical isoform): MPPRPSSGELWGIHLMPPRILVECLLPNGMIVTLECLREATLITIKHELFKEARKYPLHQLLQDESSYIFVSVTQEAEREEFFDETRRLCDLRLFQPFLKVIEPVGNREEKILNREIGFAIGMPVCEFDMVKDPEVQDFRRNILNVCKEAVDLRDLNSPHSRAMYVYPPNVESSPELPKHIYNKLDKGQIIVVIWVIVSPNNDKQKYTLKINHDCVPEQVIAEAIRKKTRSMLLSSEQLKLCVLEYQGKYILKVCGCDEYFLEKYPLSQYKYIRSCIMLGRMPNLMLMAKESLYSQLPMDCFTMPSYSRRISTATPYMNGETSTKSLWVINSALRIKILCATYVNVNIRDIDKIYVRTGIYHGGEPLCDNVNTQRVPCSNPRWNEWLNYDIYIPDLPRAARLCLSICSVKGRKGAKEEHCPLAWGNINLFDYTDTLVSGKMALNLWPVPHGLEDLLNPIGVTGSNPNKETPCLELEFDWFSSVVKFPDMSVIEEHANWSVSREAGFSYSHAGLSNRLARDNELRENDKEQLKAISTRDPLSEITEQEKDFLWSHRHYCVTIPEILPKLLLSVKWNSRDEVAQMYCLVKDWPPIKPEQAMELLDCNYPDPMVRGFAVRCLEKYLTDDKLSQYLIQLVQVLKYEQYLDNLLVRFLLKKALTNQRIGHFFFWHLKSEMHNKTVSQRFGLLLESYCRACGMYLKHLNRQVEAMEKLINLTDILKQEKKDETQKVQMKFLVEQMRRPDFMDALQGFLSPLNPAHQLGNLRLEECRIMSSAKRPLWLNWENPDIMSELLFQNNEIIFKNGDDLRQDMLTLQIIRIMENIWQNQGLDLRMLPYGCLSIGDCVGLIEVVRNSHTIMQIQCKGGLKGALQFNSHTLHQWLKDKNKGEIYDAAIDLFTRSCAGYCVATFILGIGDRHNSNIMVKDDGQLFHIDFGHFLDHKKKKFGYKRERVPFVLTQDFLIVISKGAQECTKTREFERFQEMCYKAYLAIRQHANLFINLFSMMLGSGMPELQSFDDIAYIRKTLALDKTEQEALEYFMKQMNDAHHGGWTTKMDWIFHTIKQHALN

[17] = molecular target: Phosphatidylinositol 4,5-bisphosphate 3-kinase catalytic subunit beta isoform (Homo sapiens, UniProt P42338); assay: Inhibition of PI3Kbeta using ATP as substrate
[18] = molecular target: Phosphatidylinositol 4,5-bisphosphate 3-kinase catalytic subunit delta isoform (Homo sapiens, UniProt O00329); assay: Inhibition of PI3Kdelta using ATP as substrate
Phosphatidylinositol 4,5-bisphosphate 3-kinase catalytic subunit delta isoform, sequence (O00329 whole entry, canonical isoform): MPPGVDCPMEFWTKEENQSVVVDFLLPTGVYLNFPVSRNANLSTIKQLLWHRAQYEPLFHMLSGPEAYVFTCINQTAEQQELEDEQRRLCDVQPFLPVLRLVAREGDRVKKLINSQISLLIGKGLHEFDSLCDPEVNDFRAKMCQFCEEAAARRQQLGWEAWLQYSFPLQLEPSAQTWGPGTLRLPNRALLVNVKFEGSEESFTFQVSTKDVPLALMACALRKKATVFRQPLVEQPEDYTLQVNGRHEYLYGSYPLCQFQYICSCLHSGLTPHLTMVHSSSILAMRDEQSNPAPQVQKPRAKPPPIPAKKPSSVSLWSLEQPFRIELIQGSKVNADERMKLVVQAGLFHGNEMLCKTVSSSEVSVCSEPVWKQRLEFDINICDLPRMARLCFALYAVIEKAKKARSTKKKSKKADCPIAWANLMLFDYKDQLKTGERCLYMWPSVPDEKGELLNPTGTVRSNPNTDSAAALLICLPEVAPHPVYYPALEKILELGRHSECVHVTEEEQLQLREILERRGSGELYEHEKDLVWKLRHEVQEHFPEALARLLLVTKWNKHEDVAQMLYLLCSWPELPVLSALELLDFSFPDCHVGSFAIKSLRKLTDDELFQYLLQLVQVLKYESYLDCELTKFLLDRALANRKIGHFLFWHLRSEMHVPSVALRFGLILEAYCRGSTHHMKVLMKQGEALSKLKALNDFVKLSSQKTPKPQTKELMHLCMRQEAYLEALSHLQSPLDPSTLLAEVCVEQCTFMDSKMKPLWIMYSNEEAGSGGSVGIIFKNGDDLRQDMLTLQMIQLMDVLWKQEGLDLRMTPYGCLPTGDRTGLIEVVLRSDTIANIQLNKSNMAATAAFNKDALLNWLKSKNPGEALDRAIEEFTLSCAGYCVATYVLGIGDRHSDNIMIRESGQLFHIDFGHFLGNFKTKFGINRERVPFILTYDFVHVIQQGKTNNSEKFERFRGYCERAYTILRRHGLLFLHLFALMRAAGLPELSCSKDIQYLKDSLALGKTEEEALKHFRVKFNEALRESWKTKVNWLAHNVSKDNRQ

[19] = molecular target: Serine/threonine-protein kinase pim-1 (Homo sapiens, UniProt P11309); assay: Inhibition of PIM1 using ATP as substrate
Serine/threonine-protein kinase pim-1, sequence (P11309 whole entry): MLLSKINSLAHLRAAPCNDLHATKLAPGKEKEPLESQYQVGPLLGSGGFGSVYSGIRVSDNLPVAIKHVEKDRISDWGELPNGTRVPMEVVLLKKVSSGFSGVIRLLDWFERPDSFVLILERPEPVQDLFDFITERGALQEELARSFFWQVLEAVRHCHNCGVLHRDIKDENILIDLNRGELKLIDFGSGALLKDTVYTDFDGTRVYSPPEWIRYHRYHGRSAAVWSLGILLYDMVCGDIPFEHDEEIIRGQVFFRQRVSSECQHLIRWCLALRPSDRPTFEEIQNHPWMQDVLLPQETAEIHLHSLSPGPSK

[20] = molecular target: Serine/threonine-protein kinase pim-3 (Homo sapiens, UniProt Q86V86); assay: Inhibition of PIM3 using ATP as substrate

Receptor-type tyrosine-protein kinase FLT3 (Homo sapiens), sequence (P36888 whole entry): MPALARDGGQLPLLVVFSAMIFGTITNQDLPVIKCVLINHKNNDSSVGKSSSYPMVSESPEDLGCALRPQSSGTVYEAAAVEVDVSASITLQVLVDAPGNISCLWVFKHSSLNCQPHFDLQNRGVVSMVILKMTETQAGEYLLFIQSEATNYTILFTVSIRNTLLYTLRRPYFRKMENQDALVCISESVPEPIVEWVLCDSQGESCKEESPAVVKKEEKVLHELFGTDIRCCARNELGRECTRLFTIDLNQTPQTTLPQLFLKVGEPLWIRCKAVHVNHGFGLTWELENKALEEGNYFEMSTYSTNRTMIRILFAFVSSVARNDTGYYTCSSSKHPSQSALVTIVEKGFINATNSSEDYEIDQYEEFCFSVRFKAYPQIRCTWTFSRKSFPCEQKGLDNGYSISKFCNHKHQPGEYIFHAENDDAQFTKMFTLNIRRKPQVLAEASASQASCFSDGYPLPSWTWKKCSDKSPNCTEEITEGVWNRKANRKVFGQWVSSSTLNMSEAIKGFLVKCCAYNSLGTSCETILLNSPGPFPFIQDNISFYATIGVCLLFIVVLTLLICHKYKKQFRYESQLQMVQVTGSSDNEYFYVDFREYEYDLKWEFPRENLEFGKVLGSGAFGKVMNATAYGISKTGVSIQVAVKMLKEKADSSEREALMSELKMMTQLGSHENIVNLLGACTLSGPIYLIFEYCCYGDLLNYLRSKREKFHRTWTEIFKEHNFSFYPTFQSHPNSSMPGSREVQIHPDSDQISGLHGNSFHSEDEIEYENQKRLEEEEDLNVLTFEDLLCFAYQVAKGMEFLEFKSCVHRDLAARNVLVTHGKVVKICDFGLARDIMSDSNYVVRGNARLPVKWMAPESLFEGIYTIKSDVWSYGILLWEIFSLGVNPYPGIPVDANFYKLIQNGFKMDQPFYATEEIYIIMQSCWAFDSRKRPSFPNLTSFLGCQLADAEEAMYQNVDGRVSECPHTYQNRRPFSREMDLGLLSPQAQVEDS
Mast/stem cell growth factor receptor Kit (Homo sapiens), sequence (P10721 whole entry): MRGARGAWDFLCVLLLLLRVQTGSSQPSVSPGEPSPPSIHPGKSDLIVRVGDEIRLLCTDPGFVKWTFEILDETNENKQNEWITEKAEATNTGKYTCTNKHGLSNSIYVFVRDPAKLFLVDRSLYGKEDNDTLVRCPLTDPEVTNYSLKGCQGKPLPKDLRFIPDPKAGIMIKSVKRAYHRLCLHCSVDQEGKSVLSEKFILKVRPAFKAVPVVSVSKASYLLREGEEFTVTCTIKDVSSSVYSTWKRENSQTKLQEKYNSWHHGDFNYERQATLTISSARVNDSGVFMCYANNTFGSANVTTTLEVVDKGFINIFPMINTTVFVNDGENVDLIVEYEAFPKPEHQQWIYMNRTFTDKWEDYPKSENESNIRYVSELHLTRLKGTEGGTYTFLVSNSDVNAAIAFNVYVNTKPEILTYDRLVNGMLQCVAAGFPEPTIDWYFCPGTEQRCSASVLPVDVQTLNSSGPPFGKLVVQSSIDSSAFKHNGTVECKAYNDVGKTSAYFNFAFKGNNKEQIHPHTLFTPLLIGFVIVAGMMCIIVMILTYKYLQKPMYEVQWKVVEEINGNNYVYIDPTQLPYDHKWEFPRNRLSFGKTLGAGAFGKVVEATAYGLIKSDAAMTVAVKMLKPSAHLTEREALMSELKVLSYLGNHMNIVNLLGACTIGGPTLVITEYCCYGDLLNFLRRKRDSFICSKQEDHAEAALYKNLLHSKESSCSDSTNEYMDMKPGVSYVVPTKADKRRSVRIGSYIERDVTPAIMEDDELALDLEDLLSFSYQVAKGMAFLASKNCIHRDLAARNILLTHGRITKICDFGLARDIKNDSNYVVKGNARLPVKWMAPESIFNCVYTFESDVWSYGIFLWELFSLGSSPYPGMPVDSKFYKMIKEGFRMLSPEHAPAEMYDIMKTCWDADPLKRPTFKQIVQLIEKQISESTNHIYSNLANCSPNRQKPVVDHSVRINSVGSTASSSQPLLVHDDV

| inhibition [1] | inhibition [2] | SMILES | IC50 [3] [µM] | IC50 [4] [µM] | IC50 [5] [µM] | IC50 [6] [µM] | IC50 [7] [µM] | IC50 [8] [µM] | IC50 [9] [µM] | IC50 [10] [µM] | IC50 [11] [µM] | inhibition [12] | IC50 [13] [µM] | IC50 [14] [µM] | IC50 [15] [µM] | IC50 [16] [µM] | IC50 [17] [µM] | IC50 [18] [µM] | IC50 [19] [µM] | IC50 [20] [µM] |
| --- | --- | --- | --- | --- | --- | --- | --- | --- | --- | --- | --- | --- | --- | --- | --- | --- | --- | --- | --- | --- |
| inactive | inactive | CN1CCC2(CC1)NC(=O)c1c(c3ccc(Cl)c(Cl)c3n1C)C2C#N (racemic) |  |  |  |  |  |  |  |  |  |  |  |  |  |  |  |  |  |  |
|  |  | Cn1c2c(c3ccc(Cl)c(Cl)c31)C(C#N)C1(CCNCC1)NC2=O (racemic) | 2.2 | 1.4 | 0.22 | 0.23 | 0.077 | 0.24 | 3.1 | 3.57 | 6.49 | Dose-dependent effect | 7.2 | 1.7 | > 9.1 | > 9.1 | 8.6 | 4.7 | 0.06 | 0.09 |
